Screens from PubChem.
WT yeast gro inh: growth inhibition of WT strain, primary screen, mitochondrial fusion inhibitor project, WT and mutant strains, chemical genetic. mitochondrial fusion phenotypic screen. inhibition, % at 10 µM. 190,000 tested, 2.1% active. AID 1362, 2008; in the data active = inhibition above about 58%; tested in S. cerevisiae
ROMK primary: ROMK potassium channel modulators, primary screen, cell-based, thallium flux, MLSMR library | Tet-inducible ROMK, thallium flux fluorescence; actives lie on both sides | AID 1918, 2009 | 130,000 tested, 2% active | B-score at 10 µM | ATP-sensitive inward rectifier potassium channel 1 (Homo sapiens), P48048;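 active = signal ratio slope over the read window, or its plate-corrected B-score, at least 3 SD from the plate mean, either direction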;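 also: B-score of the F/F0 ratio slope over 7 to 12 s after thallium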
KCC2 mod: KCC2 cotransporter modulators, thallium flux, primary screen, cell-based, HEK293 KCC2, FluoZin-2 fluorescence, MLSMR; B-score of Tl+ flux slope (higher = more flux/activation; lower = inhibition) at 10 µM; AID 1456, 2008; KCC2 cells, thallium flux FluoZin-2 fluorescence; 190,000 tested, 2.2% active;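 active = thallium flux slope and its plate-corrected score both differing from the plate sample mean at a set confidence after two filtering rounds, in either direction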;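 also: slope of fluorescence scaled to starting intensity during 10 to 20 s after thallium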
Diaphorase act: compounds boosting diaphorase resazurin reduction – biochemical, uHTS, resorufin fluorescence, counter-screen for diaphorase-coupled primary assays, primary screen; Diaphorase/resazurin coupled assay, 16 min; active compounds read high; 1 = vehicle wells, 0 = NADH-free wells; activation factor at 20 µM; 190,000 tested, 0.005% active; AID 1229, 2008;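 active = diaphorase activity raised at least twofold by the compound at 20 µM; inactive = activation factor below 2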
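Test system: Clostridium kluyveri diaphorase, purified enzyme. Buffer or medium: 50 mM HEPES pH 7.4 buffer plus MgCl2 and Tween 20. Also added: 0.114 mM NADH and 0.1 mM resazurin, final amounts. Dosing: compound 20 µM once, DMSO 1%. Schedule: 16 min enzyme reaction, ambient temperature. Detection: fluorescence of resorufin, 544 nm excitation, 590 nm emission.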
L major viab: Leishmania major promastigote growth inhibition, primary screen; Leishmania major promastigotes, resazurin fluorescence viability; inhibition, % at 10 µM; 200,000 tested, 9% active; in the data active = inhibition above about 50%;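 also: promastigotes grown with compound for 44 hours at 28 °C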
Diaph inh CS: diaphorase inhibitors and chemical oxidizers, primary screen, counter-screen for diaphorase-coupled primary assays, biochemical, uHTS, resorufin fluorescence | diaphorase resazurin-to-resorufin fluorescence, NADH, 16 min; bacterial (C. kluyveri) enzyme, not human | inhibition, % at 20 µM | 190,000 tested, 0.69% active;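 active = primary screen inhibition at 20 µM above a set limit, cut at about 50% in these data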;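 also: plate controls were DMSO with full reaction for no effect and wells lacking NADH for full effect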
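System: Bacterial diaphorase enzyme (C. kluyveri) | Incubation: 16-min room-temperature incubation before reading | Benchmarks: No-NADH positive control and DMSO neutral control | Measured by: Resorufin fluorescence 544/590 nm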
* marks the source's active call; other numbers are inactive results; . = not tested or not shown; ! = a repeat was not active. The list is not random: actives were taken first. Their share in the collection is about 12%.

SMILES	WT yeast gro inh	ROMK primary	KCC2 mod	Diaphorase act	L major viab	Diaph inh CS
COCc1[nH]c(=S)[nH]c(=O)c1C	.	.	0.37	.	.	.
CCC(C)(C(=O)Nc1ccccc1C)N(C(=O)CNC(C)=O)c1ccccc1C (stereo not given)	-10	0.76	1.3	0.9	-4	15
CCOc1ccc(C2Nc3cccc4cccc(c34)N2)cc1OC	3	-0.44	-0.27	0.3	69*	65*
CNC(=O)c1cc2cc(Cl)cc(OC)c2oc1=O	.	.	1.8	.	-6	.
CC(=O)Oc1ccc(-c2cccc(C(=O)NCC(=O)O)c2)cc1	-17	.	0.78	0.9	-4	15
Cc1ccc(C(=O)c2cc3c(cc2[N+](=O)[O-])OCCO3)cc1	24	0.53	-0.6	0.9	6	15
COc1ccc(/C=N\NC(=O)c2cc(O)c(O)c(O)c2)cc1CN1CCN(c2ccc(F)cc2)CC1	-22	.	0.58	0.4	-15	63*
Cc1nn(-c2ccc(F)cc2)c(N)c1C1(O)C(=O)Nc2ccccc21 (stereo not given)	-7	-0.76	0.3	0.9	7	8
Cc1ccc(C23CC4CC(CC(C(=O)OCC(=O)NC5CCS(=O)(=O)C5)(C4)C2)C3)cc1 (stereo not given)	30	-0.51	0.44	0.8	5	22
N/C(=N\OC(=O)c1cccc2ccccc12)c1ccncc1	.	.	-0.003	.	.	.
Cc1ccc[n+](CC(=O)c2ccc(NC(=O)c3ccccc3)cc2)c1	10	0.15	0.61	1	8	2
CSc1ccc(/C=C/C(=O)c2ccc(NC(C)=O)cc2)cc1	21	.	.	0.9	57*	12
O=C(Cc1ccccc1)Nc1ccc(C(=O)O)cc1	-3	-0.6	1.5	1.1	-7	-13
CCN1CCN(C(=O)c2ccccc2NS(=O)(=O)c2ccc(Cl)cc2)CC1	-10	0.022	-0.61	0.9	-12	9
CCN(CC)S(=O)(=O)c1ccc(/C=C/C(=O)Nc2ccc(Br)cc2F)cc1	1	-0.83	0.75	0.9	99*	6
CCOC(=O)/C(=N\Nc1ccccc1Cl)N1CCN(c2ccccc2OC)CC1	26	0.23	-0.073	0.9	0	14
COC(=O)C(Nc1ccccc1Cl)(c1cc(C)c(O)c(C)c1)C(F)(F)F (stereo not given)	90*	.	-1.8	0.7	25	26
COc1cccc(C(C(=O)NC2CCCCC2)N(CCN2CCOCC2)C(=O)C2COc3ccccc3O2)c1 (stereo not given)	3	.	-1.1	0.9	5	13
COc1ccc(N2CC(C(=O)NCc3ccco3)CC2=O)cc1 (stereo not given)	0	0.89	1.3	0.9	4	7
CCN(CC)CCNC(=O)c1c(C)n(-c2ccccc2)c2cc(Br)c(OC)cc12	20	.	0.68	0.8	101*	15
OCCC1CN(CC(c2ccccc2)c2ccccc2)CCN1C1CCCC1 (stereo not given)	-1	-1.7	0.71	1	87*	5
CCOCCCNC(=O)Cn1cnc2sc(C)c(S(=O)(=O)N3CCN(c4ncccn4)CC3)c2c1=O	20	0.29	-0.45	1	-6	0
Cc1ccc(Cn2ccc(NC(=O)c3cc(-c4cccc(Cl)c4)on3)n2)cc1	1	.	0.15	1	76*	0
CCN(CC)CCN(CC)Cc1ccccc1Br	2	.	-1.5	0.9	96*	5
O=C(Oc1ccccc1)c1c(Cl)cccc1P(=O)(O)O	-4	0.16	-1.6	0.8	7	17
CCCCCC[n+]1c(-c2ccccc2)csc1Nc1ccccc1	69*	-0.32	-0.18	0.8	9	17
COC(=O)c1cc(NS(=O)(=O)c2ccc(N3CCOCC3)c(N)c2)cc(C(=O)OC)c1	-16	.	0.4	1	26	3
